Laboratory results taken from ChEMBL document CHEMBL1932990, “Synthesis and antifungal activity of 6,7-bis(arylthio)-quinazoline-5,8-diones and furo[2,3-f]quinazolin-5-ols” (2012).
Values after ≈ are worked out from the molar mass of the structure shown.

What was measured:
Type in all cases: functional
[1] = test system: Candida albicans; assay: Antifungal activity against Candida albicans Berkout KCCM 50235 after 1 day by twofold broth dilution method; conditions: Berkout KCCM 50235, 24 h
How it was run: (§1)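 Two-fold broth dilution in modified Sabouraud dextrose broth. Inoculum about 1 × 10⁵ cells/mL. Test agents at final concentrations from 0.2 to 50.0. Incubated at 37 °C, and MIC read after 1 day. Fluconazole and 5-fluorocytosine served as standard agents.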

[2] = test system: Candida tropicalis; assay: Antifungal activity against Candida tropicalis Berkout KCCM 50662 after 1 day by twofold broth dilution method; conditions: Berkout KCCM 50662, 24 h; how it was run: as §1
[3] = test system: Pichia kudriavzevii; assay: Antifungal activity against Candida krusei Berkout KCCM 11655 after 1 day by twofold broth dilution method; conditions: Berkout KCCM 11655, 24 h; how it was run: as §1
[4] = test system: Cryptococcus neoformans; assay: Antifungal activity against Cryptococcus neoformans KCCM 50564 after 1 day by twofold broth dilution method; conditions: KCCM 50564, 24 h; how it was run: as §1
[5] = test system: Aspergillus niger; assay: Antifungal activity against Aspergillus niger KCTC 1231 after 2 days by twofold broth dilution method; conditions: KCTC 1231, 48 h
How it was run: (§2)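 Two-fold broth dilution in modified Sabouraud dextrose broth. Inoculum about 1 × 10⁵ cells/mL. Test agents at final concentrations from 0.2 to 50.0. Incubated at 37 °C, and MIC read after 2 days. Fluconazole and 5-fluorocytosine served as standard agents.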

[6] = test system: Aspergillus flavus; assay: Antifungal activity against Aspergillus flavus KCCM 11899 after 2 days by twofold broth dilution method; conditions: KCCM 11899, 48 h; how it was run: as §2

Row | Compound | MIC [1] [µg/mL] | MIC [2] [µg/mL] | MIC [3] [µg/mL] | MIC [4] [µg/mL] | MIC [5] [µg/mL] | MIC [6] [µg/mL]
1 | COc1ccc(OC)c2ncncc12 | > 50 | > 50 | 50 (≈ 263 µM) | 50 (≈ 263 µM) | 25 (≈ 131 µM) | 50 (≈ 263 µM)
2 | Cc1ccc(SC2=C(Sc3ccc(C)c(C)c3)C(=O)c3ncncc3C2=O)cc1C | 12.5 (≈ 28.9 µM) | 12.5 (≈ 28.9 µM) | 12.5 (≈ 28.9 µM) | 3.2 (≈ 7.4 µM) | 25 (≈ 57.8 µM) | 12.5 (≈ 28.9 µM)
3 | O=C1C(Sc2ccccc2)=C(Sc2ccccc2)C(=O)c2ncncc21 | 6.3 (≈ 16.7 µM) | 6.3 (≈ 16.7 µM) | 6.3 (≈ 16.7 µM) | 25 (≈ 66.4 µM) | 6.3 (≈ 16.7 µM) | 3.2 (≈ 8.5 µM)
4 | CCOC(=O)c1c(N)oc2c1c(Sc1ccc(Br)cc1)c(O)c1ncncc12 | 12.5 (≈ 27.2 µM) | 25 (≈ 54.3 µM) | 25 (≈ 54.3 µM) | 3.2 (≈ 6.95 µM) | 6.3 (≈ 13.7 µM) | 50 (≈ 109 µM)
5 | CCOC(=O)c1c(N)oc2c1c(Sc1ccc(F)c(F)c1)c(O)c1ncncc12 | 3.2 (≈ 7.67 µM) | 3.2 (≈ 7.67 µM) | 6.3 (≈ 15.1 µM) | 6.3 (≈ 15.1 µM) | 12.5 (≈ 29.9 µM) | 3.2 (≈ 7.67 µM)
6 | CCOC(=O)c1c(N)oc2c1c(Sc1ccc(OC)cc1)c(O)c1ncncc12 | 12.5 (≈ 30.4 µM) | 25 (≈ 60.8 µM) | 50 (≈ 122 µM) | 12.5 (≈ 30.4 µM) | 12.5 (≈ 30.4 µM) | 12.5 (≈ 30.4 µM)
7 | O=C1C(Sc2ccc(F)cc2F)=C(Sc2ccc(F)cc2F)C(=O)c2ncncc21 | 6.3 (≈ 14 µM) | 6.3 (≈ 14 µM) | 12.5 (≈ 27.9 µM) | 1.6 (≈ 3.57 µM) | 12.5 (≈ 27.9 µM) | 6.3 (≈ 14 µM)
8 | O=C1C(Sc2ccccc2F)=C(Sc2ccccc2F)C(=O)c2ncncc21 | 6.3 (≈ 15.3 µM) | 6.3 (≈ 15.3 µM) | 12.5 (≈ 30.3 µM) | 1.6 (≈ 3.88 µM) | 12.5 (≈ 30.3 µM) | 12.5 (≈ 30.3 µM)
9 | OC(Cn1cncn1)(Cn1cncn1)c1ccc(F)cc1F [FLUCONAZOLE] | 50 (≈ 163 µM) | 6.3 (≈ 20.6 µM) | 25 (≈ 81.6 µM) | 6.3 (≈ 20.6 µM) | 25 (≈ 81.6 µM) | 25 (≈ 81.6 µM)
10 | CCOC(=O)c1c(N)oc2c1c(Sc1ccc(Cl)cc1)c(O)c1ncncc12 | 25 (≈ 60.1 µM) | 50 (≈ 120 µM) | 50 (≈ 120 µM) | 6.3 (≈ 15.1 µM) | 3.2 (≈ 7.69 µM) | 6.3 (≈ 15.1 µM)
11 | O=C1C(Sc2ccc(F)cc2)=C(Sc2ccc(F)cc2)C(=O)c2ncncc21 | 1.6 (≈ 3.88 µM) | 6.3 (≈ 15.3 µM) | 12.5 (≈ 30.3 µM) | 1.6 (≈ 3.88 µM) | 3.2 (≈ 7.76 µM) | 3.2 (≈ 7.76 µM)
12 | Cc1cccc(SC2=C(Sc3cccc(C)c3)C(=O)c3ncncc3C2=O)c1 | 3.2 (≈ 7.91 µM) | 12.5 (≈ 30.9 µM) | 25 (≈ 61.8 µM) | 0.8 (≈ 1.98 µM) | 1.6 (≈ 3.96 µM) | 6.3 (≈ 15.6 µM)
13 | CCOC(=O)c1c(N)oc2c1c(Sc1ccc(C)cc1)c(O)c1ncncc12 | 3.2 (≈ 8.09 µM) | 6.3 (≈ 15.9 µM) | 6.3 (≈ 15.9 µM) | 3.2 (≈ 8.09 µM) | 6.3 (≈ 15.9 µM) | 6.3 (≈ 15.9 µM)
14 | CCOC(=O)c1c(N)oc2c1c(Sc1ccc(F)cc1)c(O)c1ncncc12 | 6.3 (≈ 15.8 µM) | 3.2 (≈ 8.01 µM) | 6.3 (≈ 15.8 µM) | 3.2 (≈ 8.01 µM) | 50 (≈ 125 µM) | 12.5 (≈ 31.3 µM)
15 | CCSC1=C(SCC)C(=O)c2ncncc2C1=O | 12.5 (≈ 44.6 µM) | 12.5 (≈ 44.6 µM) | 6.3 (≈ 22.5 µM) | 6.3 (≈ 22.5 µM) | 3.2 (≈ 11.4 µM) | 6.3 (≈ 22.5 µM)
16 | Cc1ccc(SC2=C(Sc3ccc(C)cc3)C(=O)c3ncncc3C2=O)cc1 | 12.5 (≈ 30.9 µM) | 6.3 (≈ 15.6 µM) | 6.3 (≈ 15.6 µM) | 50 (≈ 124 µM) | 3.2 (≈ 7.91 µM) | 3.2 (≈ 7.91 µM)
17 | CCOC(=O)c1c(N)oc2c1c(SCC)c(O)c1ncncc12 | 50 (≈ 150 µM) | 25 (≈ 75 µM) | 25 (≈ 75 µM) | 12.5 (≈ 37.5 µM) | 3.2 (≈ 9.6 µM) | 6.3 (≈ 18.9 µM)
18 | O=C1C(SCCO)=C(SCCO)C(=O)c2ncncc21 | 25 (≈ 80 µM) | > 50 | 12.5 (≈ 40 µM) | 6.3 (≈ 20.2 µM) | 25 (≈ 80 µM) | 25 (≈ 80 µM)
19 | O=C1C(Sc2ccc(F)c(F)c2)=C(Sc2ccc(F)c(F)c2)C(=O)c2ncncc21 | 12.5 (≈ 27.9 µM) | 6.3 (≈ 14 µM) | 12.5 (≈ 27.9 µM) | 6.3 (≈ 14 µM) | 12.5 (≈ 27.9 µM) | 1.6 (≈ 3.57 µM)
20 | O=C1C(Sc2ccc(Br)cc2)=C(Sc2ccc(Br)cc2)C(=O)c2ncncc21 | 6.3 (≈ 11.8 µM) | 50 (≈ 93.6 µM) | 6.3 (≈ 11.8 µM) | 12.5 (≈ 23.4 µM) | 3.2 (≈ 5.99 µM) | 6.3 (≈ 11.8 µM)
21 | CCOC(=O)c1c(N)oc2c1c(Sc1cccc(Cl)c1)c(O)c1ncncc12 | 50 (≈ 120 µM) | 25 (≈ 60.1 µM) | 50 (≈ 120 µM) | 12.5 (≈ 30.1 µM) | 25 (≈ 60.1 µM) | 12.5 (≈ 30.1 µM)
22 | COc1ccc(SC2=C(Sc3ccc(OC)cc3)C(=O)c3ncncc3C2=O)cc1 | 25 (≈ 57.3 µM) | 25 (≈ 57.3 µM) | 3.2 (≈ 7.33 µM) | 6.3 (≈ 14.4 µM) | 3.2 (≈ 7.33 µM) | 0.8 (≈ 1.83 µM)
23 | O=C1C(Sc2cccc(F)c2)=C(Sc2cccc(F)c2)C(=O)c2ncncc21 | 6.3 (≈ 15.3 µM) | 25 (≈ 60.6 µM) | 12.5 (≈ 30.3 µM) | 1.6 (≈ 3.88 µM) | 25 (≈ 60.6 µM) | 25 (≈ 60.6 µM)
24 | Nc1nc(=O)[nH]cc1F [FLUCYTOSINE] | 3.2 (≈ 24.8 µM) | 3.2 (≈ 24.8 µM) | 6.3 (≈ 48.8 µM) | 12.5 (≈ 96.8 µM) | 6.3 (≈ 48.8 µM) | 6.3 (≈ 48.8 µM)
25 | O=C1C(Sc2ccc(O)cc2)=C(Sc2ccc(O)cc2)C(=O)c2ncncc21 | 3.2 (≈ 7.83 µM) | 3.2 (≈ 7.83 µM) | 25 (≈ 61.2 µM) | 12.5 (≈ 30.6 µM) | 25 (≈ 61.2 µM) | 12.5 (≈ 30.6 µM)
26 | O=C1C(Sc2ccc(Cl)cc2)=C(Sc2ccc(Cl)cc2)C(=O)c2ncncc21 | 6.3 (≈ 14.1 µM) | 12.5 (≈ 28.1 µM) | 3.2 (≈ 7.19 µM) | 6.3 (≈ 14.1 µM) | 1.6 (≈ 3.59 µM) | 3.2 (≈ 7.19 µM)
